Activity calls are given as the source filed them. The rule behind the calls is not given here.
B1: Ribokinase (Escherichia coli K-12), P0A9J6 (protein)
chain: MQNAGSLVVLGSINADHILNLQSFPTPGETVTGNHYQVAFGGKGANQAVAAGRSGANIAFIACTGDDSIGESVRQQLATDNIDITPVSVIKGESTGVALIFVNGEGENVIGIHAGANAALSPALVEAQRERIANASALLMQLESPLESVMAAAKIAHQNKTIVALNPAPARELPDELLALVDIITPNETEAEKLTGIRVENDEDAAKAAQVLHEKGIRTVLITLGSRGVWASVNGEGQRVPGFRVQAVDTIAAGDTFNGALITALLEEKPLPEAIRFAHAAAAIAVTRKGAQPSVPWREEIDAFLDRQR

Assays:
[1] = Inhibition of Escherichia coli O18:K1 C7 HldE by luminescent assay
Outline: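 His-tagged E. coli O18:K1 C7 HldE (3 nM) pre-incubated 30 min at room temperature with inhibitor (≤5% DMSO). Then H-7-P 0.2 uM and ATP 0.2 uM added for 40 min in pH 7.5 Hepes, 1 mM MnCl2, 25 mM KCl, 0.012% Triton X-100, 1 mM DTT. ATP depletion read by luciferase luminescence; IC50 from 6–10 concentrations, means of three experiments.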

Ribokinase = target: T1, Ribokinase (Escherichia coli K-12, UniProt P0A9J6); assay: Inhibition of Escherichia coli K12 MG1655 ribokinase by luminescent assay
T1 sequence (P0A9J6 whole entry): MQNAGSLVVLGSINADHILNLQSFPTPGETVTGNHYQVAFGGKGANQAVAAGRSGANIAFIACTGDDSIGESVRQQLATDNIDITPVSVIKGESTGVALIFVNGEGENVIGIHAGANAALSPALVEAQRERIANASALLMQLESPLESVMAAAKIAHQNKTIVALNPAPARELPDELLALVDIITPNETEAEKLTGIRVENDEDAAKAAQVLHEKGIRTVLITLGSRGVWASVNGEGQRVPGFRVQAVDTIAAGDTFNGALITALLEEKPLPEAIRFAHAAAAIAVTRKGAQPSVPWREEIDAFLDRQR
Outline: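 His-tagged E. coli K12 MG1655 ribokinase (0.6 nM) in pH 7.5 Hepes buffer with 1 mM MnCl2, 25 mM KCl, 0.012% Triton X-100, 1 mM DTT. Inhibitor pre-incubated 30 min at room temperature, then D-ribose 3 uM and ATP 3 uM added for 40 min. Remaining ATP detected by luciferase/luciferin luminescence; IC50 fitted from 6–10 concentrations.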

[2] = Inhibition of Neisseria meningitidis 2C43 HldA by luminescent assay
Outline: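 His-tagged N. meningitidis 2C43 HldA (20 nM) pre-incubated 30 min at room temperature with inhibitor, then H-7-P 0.2 uM and ATP 0.2 uM added for 40 min. Buffer pH 7.5 Hepes, 1 mM MnCl2, 25 mM KCl, 0.012% Triton X-100, 1 mM DTT. Residual ATP measured by luciferase/luciferin luminescence; IC50 fitted from 6–10 concentrations.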

Escherichia coli [3] = assay: Activity of Escherichia coli O18:K1 C7 HldE in presence of 50 uM ATP
Outline: (§1)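 His-tagged E. coli O18:K1 C7 HldE kinase steady-state kinetics, pH 7.5 with 1 mM MnCl2, 25 mM KCl, 5% DMSO. H-7-P Km measured at fixed ATP 50 uM or 0.3 uM; ADP formation followed by PK/LDH-coupled NADH fluorescence (ex 360, em 520 nm), read kinetically; values ± SD.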

Escherichia coli [4] = assay: Activity of Escherichia coli O18:K1 C7 HldE in presence of 0.3 uM ATP; outline: as §1
Escherichia coli [5] = assay: Inhibition of Escherichia coli O18:K1 C7 HldE in presence of Triton-X100 by luminescent assay
[6] = Inhibition of Escherichia coli O18:K1 C7 HldE by fluorescent assay
Outline: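 Coupled fluorescent HldE-kinase assay: His-tagged E. coli O18:K1 C7 HldE (66 pM), 30 min inhibitor pre-incubation at room temperature, then H-7-P 1 uM, ATP 50 uM with PK/PEP/LDH/NADH. pH 7.5 Hepes, 1 mM MnCl2, 25 mM KCl, 0.012% Triton X-100, 1 mM DTT. NADH fluorescence read kinetically; Ki derived, substrate levels varied for competition.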

Escherichia coli [7] = assay: Inhibition of Escherichia coli O18:K1 C7 HldE in presence of D-glycero-D-manno-heptose-7-phosphate by luminescent assay
Neisseria meningitidis = assay: Activity of Neisseria meningitidis 2C43 HldA in presence of 0.2 uM D-glycero-D-manno-heptose-7-phosphate
Outline: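 His-tagged HldA, Ni-NTA purified, at 20 nM with 0.2 µM H-7-P and ATP. Buffer is 50 mM Hepes pH 7.5, 1 mM MnCl2, 25 mM KCl, 0.012% Triton X-100 and 1 mM DTT. Reaction runs 40 min at room temperature. ATP depletion is read by luciferase/D-luciferin luminescence.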

Escherichia coli [8] = assay: Activity of Escherichia coli O18:K1 C7 HldE in presence of 1.8 uM D-glycero-D-manno-heptose-7-phosphate
Outline: (§2)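 His-tagged HldE, Ni-NTA purified, steady-state kinetics with ATP varied at fixed H-7-P. Conditions are pH 7.5 with 1 mM MnCl2, 25 mM KCl and 5% DMSO in Hepes/Triton X-100/DTT buffer. ADP is detected by a pyruvate kinase/lactate dehydrogenase coupled system, reading NADH fluorescence kinetically (ex 360, em 520 nm). Values ± SD.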

Escherichia coli [9] = assay: Activity of Escherichia coli O18:K1 C7 HldE in presence of 0.2 uM D-glycero-D-manno-heptose-7-phosphate; outline: as §2
[10] = compound: Nc1ncnc2c1ncn2[C@@H]1O[C@H](COP(=O)(O)OP(=O)(O)OP(=O)(O)O)[C@@H](O)[C@H]1O; assay: Activity of Escherichia coli K12 MG1655 ribokinase in presence of 3 uM D-ribose; conditions: Escherichia coli K-12
Outline: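 His-tagged ribokinase, Ni-NTA purified, at 0.6 nM with 3 µM D-ribose and ATP. Buffer is 50 mM Hepes pH 7.5, 1 mM MnCl2, 25 mM KCl, 0.012% Triton X-100 and 1 mM DTT. Reaction runs 40 min at room temperature. ATP depletion is read by luciferase/D-luciferin luminescence. Values ± SD.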

| Molecule | IC50 [1] | also measured |
| --- | --- | --- |
| Cc1oc(-c2ccc([N+](=O)[O-])cc2)nc1C(=O)N(CC(=O)O)Cc1ccccn1 | 151 µM |  |
| Cc1nc(-c2cccc(S(C)(=O)=O)c2)sc1C(=O)N(CC(=O)O)Cc1nc2ccccc2s1 | 75 µM |  |
| O=C(O)CN(Cc1ccccn1)C(=O)c1ccc(-c2ccccc2)cc1 | > 300 µM |  |
| Cc1oc(-c2ccc(Br)cc2)nc1C(=O)N(CC(=O)O)Cc1ccccn1 | 27 µM |  |
| Cc1nc(-c2ccccc2)oc1C(=O)N(CC(=O)O)Cc1ccccc1N | > 300 µM |  |
| Cc1nc(-c2ccc3ccccc3c2)sc1C(=O)N(CC(=O)O)Cc1nc2ccccc2s1 | 0.48 µM | IC50 (Ribokinase): > 33 µM; IC50 [2]: 12 µM |
| CC(=O)c1cccc(-c2nc(C)c(C(=O)N(CC(=O)O)Cc3ccccn3)s2)c1 | 216 µM |  |
| COc1ccc(-c2nc(C(=O)N(CC(=O)O)Cc3ccccn3)c(C)o2)cc1 | 75 µM |  |
| Cc1oc(-c2ccccc2)nc1C(=O)N(CC(=O)O)Cc1ccncc1 | > 300 µM |  |
| CC(=O)Nc1cccc(-c2nc(C(=O)N(CC(=O)O)Cc3ccccn3)c(C)o2)c1 | 28 µM |  |
| COc1cccc(-c2nc(C)c(C(=O)N(CC(=O)O)Cc3ccccn3)o2)c1 | 17 µM |  |
| O=P(O)(O)OC[C@@H](O)[C@H]1OC(O)[C@@H](O)[C@@H](O)[C@@H]1O (stereo partly drawn) |  | Km (Escherichia coli [3]): 0.6 µM; Km (Escherichia coli [4]): 0.23 µM |
| Cc1oc(-c2cccc(N3CCOCC3)c2)nc1C(=O)N(CC(=O)O)Cc1ccccn1 | 70 µM |  |
| Cc1oc(-c2ccccc2)nc1C(=O)N(CC(=O)O)Cc1ccccc1 | > 300 µM |  |
| Cc1nc(-c2cccc([N+](=O)[O-])c2)sc1C(=O)N(CC(=O)O)Cc1nc2ccccc2s1 | 0.5 µM | IC50 (Ribokinase): > 300 µM; IC50 [2]: 75 µM |
| Cc1oc(-c2ccccc2)nc1C(=O)N(CC(=O)O)Cc1nccs1 | 110 µM |  |
| COc1cccc(-c2nc(C(=O)N(CC(=O)O)Cc3ccccn3)c(C)o2)c1 | 15 µM | IC50 (Ribokinase): > 300 µM; IC50 [2]: > 300 µM |
| Cc1oc(-c2ccccc2)nc1C(=O)N(CC(=O)O)Cc1ccco1 | > 300 µM |  |
| COc1cccc(-c2nc(C)c(C(=O)N(CC(=O)O)Cc3nc4ccccc4s3)o2)c1 | 0.27 µM | IC50 (Ribokinase): > 300 µM; IC50 [2]: 6 µM |
| O=C(O)CN(Cc1ccccn1)C(=O)c1ccc(-c2ccccc2)o1 | 100 µM |  |
| Cc1nc(-c2ccccc2)sc1C(=O)N(CC(=O)O)Cc1ccccn1 | 52 µM |  |
| COc1cccc(-c2nc(C)c(C(=O)N(CC(=O)O)Cc3nc4ccccc4s3)s2)c1 | 0.42 µM |  |
| Cc1oc(-c2ccccc2N)nc1C(=O)N(CC(=O)O)Cc1ccccn1 | 31 µM |  |

| Molecule | IC50 [1] | also measured |
| --- | --- | --- |
| Cc1oc(-c2cccc(C(F)(F)F)c2)nc1C(=O)N(CC(=O)O)Cc1ccccn1 | 35 µM |  |
| Cc1oc(-c2cccc(NC(=O)C3CC3)c2)nc1C(=O)N(CC(=O)O)Cc1ccccn1 | 14 µM |  |
| Cc1oc(-c2ccc(C(F)(F)F)cc2)nc1C(=O)N(CC(=O)O)Cc1ccccn1 | 142 µM |  |
| Cc1oc(-c2ccc(N)cc2)nc1C(=O)N(CC(=O)O)Cc1ccccn1 | 22 µM |  |
| COc1cc(-c2nc(C)c(C(=O)N(CC(=O)O)Cc3nc4ccccc4s3)s2)ccc1N | 0.26 µM |  |
| Cc1oc(-c2ccccc2)nc1C(=O)N(CC(=O)O)Cc1cccnc1 | > 300 µM |  |
| Cc1oc(-c2ccccc2)cc1C(=O)N(CC(=O)O)Cc1ccccn1 | 42 µM |  |
| Cc1oc(-c2cccc(N)c2)nc1C(=O)N(CC(=O)O)Cc1ccccn1 | 153 µM |  |
| Cc1oc(-c2ccccc2Br)nc1C(=O)N(CC(=O)O)Cc1ccccn1 | 44 µM |  |
| Cn1nc(-c2ccccc2)cc1C(=O)N(CC(=O)O)Cc1ccccn1 | 57 µM |  |
| Cc1nc(-c2ccccc2)oc1C(=O)N(CC(=O)O)Cc1ccccn1 | 69 µM | Activity (Escherichia coli [5]): Active; Ki [6]: 38 µM; Activity (Escherichia coli [7]): Active |
| Nc1ncnc2c1ncn2[C@@H]1O[C@H](COP(=O)(O)OP(=O)(O)OP(=O)(O)O)[C@@H](O)[C@H]1O |  | Km (Neisseria meningitidis): > 0.4 µM; Km (Escherichia coli [8]): 147 µM; Km (Escherichia coli [9]): > 0.8 µM |
| Cc1nc(-c2ccc(N)c([N+](=O)[O-])c2)sc1C(=O)N(CC(=O)O)Cc1ccccn1 | 13 µM |  |
| Cc1oc(-c2ccccc2)nc1C(=O)N(CC(=O)O)Cc1ccccn1 | 51 µM |  |
| Cc1nc(-c2ccc3[nH]ccc3c2)sc1C(=O)N(CC(=O)O)Cc1nc2ccccc2s1 | 0.33 µM | IC50 (Ribokinase): > 100 µM; IC50 [2]: 8.5 µM |
| Cc1oc(-c2cccc(-c3ccn[nH]3)c2)nc1C(=O)N(CC(=O)O)Cc1nc2ccccc2s1 | 0.11 µM |  |
| Cc1oc(-c2ccccc2[N+](=O)[O-])nc1C(=O)N(CC(=O)O)Cc1ccccn1 | 141 µM |  |
| COc1cccc(-c2nc(C(=O)N(CC(=O)O)Cc3ccc4ccccc4n3)c(C)o2)c1 | 12 µM |  |
| Cc1oc(-c2cccc(Br)c2)nc1C(=O)N(CC(=O)O)Cc1ccccn1 | 10 µM |  |
| Cc1oc(-c2cccc([N+](=O)[O-])c2)nc1C(=O)N(CC(=O)O)Cc1ccccn1 | 5.8 µM | IC50 (Ribokinase): > 300 µM; IC50 [2]: > 300 µM |
| Cc1onc(-c2ccccc2)c1C(=O)N(CC(=O)O)Cc1ccccn1 | > 300 µM |  |
| B1 |  | Km [10]: 18 µM |

From ChEMBL document CHEMBL1143345, “Towards Gram-negative antivirulence drugs: new inhibitors of HldE kinase” (Bioorg Med Chem, 2009)
